Most compounds without a hit are left out; they make up all but 4.9% or so of the library.
Hep lipid drop: hepatic lipid droplet formation modulation | inhibition, % at 6.5 µM | 240,000 compounds, 0.4% hits | AID 1656 | AML12 mouse hepatocytes, oleate lipid droplets, BODIPY imaging;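 active = lipid droplet intensity inhibited by at least 50%, with more than 500 cells counted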
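Test system: AML12 mouse liver cells; schedule: overnight exposure; technique: high-content imaging of BODIPY-stained droplets and DAPI nuclei; read-out: % inhibition of corrected integrated BODIPY droplet signal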
CHT inh: inhibitors of human choline transporter CHT; CHT-expressing cells, membrane potential dye, choline response; hits give low values; B-score at 10 µM; 310,000 compounds, 0.86% hits;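 active = B-score over 3 SD under the library average, and starting fluorescence ratio not unusually high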;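 also: choline stimulus applied at its EC90 after an EC20 pre-addition; B-score computed on integrated fluorescence ratio after choline addition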
CHT allo act: allosterically activates the human high affinity choline transporter; 310,000 compounds, 0.49% hits; CHT-expressing cells, membrane potential dye, choline EC20; hits give high values; LV-AA mutant CHT in HEK293 cells; B-score at 10 µM;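 active = initial fluorescence not abnormally high and integrated response B-score, plate-corrected, over 3 SD above library mean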
PHOSPHO1 block: inhibitors of human PHOSPHO1 phosphatase | Q8TCT1 | recombinant PHOSPHO1, absorbance phosphatase assay | inhibition, % at 13.3 µM | 290,000 compounds, 1.1% hits | AID 1565; in the data active = inhibition above about 60%
Target sequence (Q8TCT1 whole entry, looked up): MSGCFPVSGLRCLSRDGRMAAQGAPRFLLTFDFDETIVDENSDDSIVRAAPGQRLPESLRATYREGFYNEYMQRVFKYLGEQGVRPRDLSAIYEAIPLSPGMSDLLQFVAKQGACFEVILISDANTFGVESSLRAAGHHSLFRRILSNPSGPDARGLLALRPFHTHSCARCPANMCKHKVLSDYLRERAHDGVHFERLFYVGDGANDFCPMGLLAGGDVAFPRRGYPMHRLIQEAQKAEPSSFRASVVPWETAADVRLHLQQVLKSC
HSF1 inh: HSF1 inhibition. NIH3T3-HGL HSE-luciferase, MG132-induced, luminescence 8 h; hits give low values. activity change, negative = inhibition, % at 7.5 µM (by protocol). 300,000 compounds, 0.77% hits. AID 2098;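 active = more than half of replicate wells show activity change below -50%, luminescence cut by over half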;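 also: luciferase reports HSF-1 transcriptional activity via heat shock element; 0% = median of DMSO wells and -100% = zero luminescence signal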
HSF1 activator: increases HSF-1 driven luciferase reporter signal; NIH3T3-HGL HSF-1 luciferase reporter, MG132, 8 h; 100% = twice DMSO control signal; activation, % at 9 µM; 300,000 compounds, 1.7% hits; AID 504408;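 active = mean replicate activation of at least 50% with a set share of replicates each reaching 50%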;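 also: 0% = median of the neutral control wells and 100% = twice that signal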
CHT activ conf: human CHT activation, confirmatory screen; shares compounds with CHT allo act; CHT-expressing cells, membrane potential dye fluorescence (FDSS); % of choline EC20–EC90 response window; HEK293 expressing CHT LV-AA mutant; choline added at its EC20; activation, % at 10 µM; 2,500 compounds, 91% hits; AID 504833;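 active = primary screen active, with duplicate mean activation above negative control mean plus 3 SD, cut at about 11% in these data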
HEK293 MP dye: CHT activator counter-screen hit in parental HEK293 cells. ratio readout change at 10 µM, hits read low. 2,500 compounds, 62% hits. AID 623908. membrane potential dye fluorescence (FDSS); measured after EC20 choline addition. shares compounds with CHT allo act;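 active = duplicate-averaged ratio beyond 3 SD from buffer wells, up or down, though filed actives are nearly all decreases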
The depositor's hits bear a star; i = inactive; u = inconclusive; x = no result given.

SMILES	Hep lipid drop	CHT inh	CHT allo act	PHOSPHO1 block	HSF1 inh	HSF1 activator	CHT activ conf	HEK293 MP dye
c1cncc(N=c2scc(-c3cccc4ccccc34)n2CCCn2ccnc2)c1	-4.8	i	8.24*	5.9	14.4	21.4	7.1	i
COCC(=O)n1nc(NCc2ccc(OC)cc2)nc1NCc1ccc(OC)cc1	-14.0	i	i	-27.1	-4.8	-14.6	10.1*	i
CCn1cc(C(=O)OCc2ccc(F)cc2)c(=O)c2ccc(C)nc21	-4.8	i	8.04*	-10.1	6.6	6.8	56.4*	-87.2*
CC[N+](CC)(CC)C/C=C/CN1CCCCC1	-4.6	i	i	-19.4	-13.6	-9.0	39.7*	-42.5*
O=C(Nc1ccc(-n2cnnn2)cc1)C1CCCCC1	2.8	i	9.11*	1.3	-0.7	16.6	34.5*	-32.9*
C[C@@]12CC(=O)NC1N(C(=O)c1ccccc1)C(c1ccccc1OC(=O)c1ccccc1)C2 (some centres not stated)	0.4	i	i	14.7	-2.2	26.6	x	x
Cc1cc2cc(CCNC(=O)c3c(-c4ccccc4Cl)noc3C)c(=O)[nH]c2cc1C	2.5	x	x	-17.5	-1.2	7.6	x	x
CCc1ccccc1NNC(=O)CCc1ccccc1	-20.3	i	i	-27.8	0.0	7.8	x	x
CCN(CC)C(=O)C1CCN(Cc2cn(C)nc2-c2ccc(Oc3ccccc3)cc2)CC1	-0.3	i	i	13.7	12.0	17.7	0.8	i
CN(Cc1ccccc1)C(=O)c1[nH]cnc1C(=O)N[C@@H](CCCCNC(=O)OC(C)(C)C)C(=O)OC(C)(C)C	-7.6	i	10.8*	13.5	-4.4	2.8	20.0*	i
O=C(Cc1cccs1)N(Cc1ccco1)C1(C(=O)NC2CCCC2)CCCCC1	-31.3	i	10.3*	-1.4	-2.6	-12.5	40.6*	i
Cn1ncc(C(=O)Nc2ccc(Cl)cc2)c1C(F)(F)F	-12.5	i	i	24.6	-8.4	8.6	x	x
COc1ccc(C(=O)CN2CCN(c3cc(C)nc4ccccc34)CC2)cc1	-32.8	i	8.46*	-44.0	-3.1	-1.7	63.8*	-77.5*
CCOc1cc(/C=N/O)cc(Br)c1OCC	4.1	i	i	5.3	5.1	7.9	x	x
Cc1sc2nc3ccc(NCc4ccco4)nn3c(=O)c2c1C	x	i	6.58*	31.4	-1.8	9.1	12.0*	-36.5*
Cc1cc2ncn(-c3ncnc4scc(-c5ccccc5)c34)c2cc1C	x	i	8.41*	21.8	2.5	14.1	20.6*	i
O=C(/C=C/c1ccc(F)cc1)NC(=S)NC1CCCCC1	-19.7	i	i	-5.6	1.2	0.8	x	x
Cn1c(=O)c2c(nc(CN3CCN(c4cccc(Cl)c4)CC3)n2CCc2ccccc2)n(C)c1=O	x	i	9.31*	x	6.9	16.0	24.4*	i
O=C(COC(=O)CCCN1C(=O)c2ccccc2C1=O)Nc1ncc(Cl)cc1Cl	x	i	i	18.2	0.0	-12.8	x	x
O=C(c1ccco1)N(Cc1cc2ccccc2[nH]c1=O)CC1CCCO1 (configuration not stated)	14.0	i	i	-2.7	-3.9	-3.6	x	x
COc1ccc(/C=N/N(C)C2=NCCN2)c(OC)c1OC	-21.7	i	6.97*	29.9	-86.2*	-89.5	48.4*	-29.6*
CCN1CCCC1CNC(=O)Cn1ncc2c(=O)oc3ccc(C)cc3c21 (configuration not stated)	-4.4	i	i	-14.1	-1.7	-10.7	x	x
Cc1cc(OCC(=O)Nc2ccccc2N2CCCC2)ccc1C(C)C	x	i	i	x	7.2	28.1	x	x
CC(C)(C)C(=O)COC(=O)c1cc(-c2cccnc2)nc2ccccc12	14.7	i	i	39.9	-5.8	-6.0	x	x
O=C1S/C(=C\c2ccc(N3CCOCC3)o2)C(=O)N1Cc1ccc(F)cc1	x	i	i	44.7	x	x	x	x
SMILES	Hep lipid drop	CHT inh	CHT allo act	PHOSPHO1 block	HSF1 inh	HSF1 activator	CHT activ conf	HEK293 MP dye
Cc1csc(NC(=O)CN(C)S(=O)(=O)c2cccc3cccnc23)n1	x	i	i	38.3	-3.3	2.0	x	x
CCN(CC)CCSc1nnc2c3ccccc3n(CCc3ccccc3)c2n1	-3.3	i	8.54*	36.0	-6.3	-14.5	31.2*	-35.3*
CC(NC(=O)c1ccc(C#N)cc1)C1CC2CCC1C2 (configuration not stated)	29.8	i	i	-15.1	-1.3	-13.7	x	x
COc1ccc(-c2[nH]ncc2CNCc2cc(C)n(C)n2)c(F)c1	10.1	i	7.84*	20.8	1.9	34.4	45.0*	-59.6*
CCc1cccc(C)c1NC(=O)CN(C)Cc1ccccc1F	-24.0	i	i	-0.5	5.2	-8.2	12.8*	i
C[C@H](NC(=O)C(c1ccccc1)c1ccccc1)c1ccccc1	21.5	i	7.93*	40.4	7.6	18.4	6.3	i
Cc1cc(C)n(-c2ccc(C(=O)OCC(=O)NC(c3ccccc3)c3ccccc3)cc2)n1	-10.6	i	i	-2.2	-2.8	-8.6	x	x
CC[N+](CC)(CC#Cc1ccccc1)CC#Cc1ccccc1	-7.3	i	7.7*	19.7	-3.4	-11.0	48.6*	i
Nc1ccc(Sc2ccccc2Cl)nc1	x	i	i	x	-2.4	-10.8	x	x
N=c1c(C(=O)NC2CCCC2)cc2c(=O)n3ccccc3nc2n1CCN1CCOCC1	-4.5	i	i	7.0	-5.6	-3.7	48.5*	-37.5*
COc1cccc2c1C(=O)c1c(O)c3c(c(O)c1C2=O)C[C@@](O)(C(C)=O)C[C@@H]3O[C@H]1C[C@H](N)[C@H](O)[C@H](C)O1	u	x	x	-3.8	x	x	x	x
CCOc1ccc(NC(=S)N(CCc2c(C)[nH]c3ccc(C)cc23)Cc2ccncc2)cc1	-22.5	i	i	-8.6	4.8	4.2	x	x
O=c1nc2c(-c3cccc(Br)c3)n[nH]n2c2ccccc12	-8.3	i	i	42.0	2.0	13.2	x	x
O=C(N/N=C/c1cc([N+](=O)[O-])ccc1Cl)c1cc(-c2ccccc2)nc2ccccc12	-1.3	i	i	24.8	3.0	8.6	x	x
COc1ccc([N+](=O)[O-])cc1NCc1ccccc1	2.8	i	i	9.1	6.9	26.0	x	x
C=CCOC(=O)c1ccc(-n2cncn2)nc1	-13.5	i	i	0.2	-2.9	3.3	20.7*	i

Screening data as filed in PubChem.
